Measured values published in publication PMC10824272 (Biomedicine & pharmacotherapy = Biomedecine & …, 2023).
Entries after “also recorded” stand apart in the source; their conditions may differ.

Key:
[1] = Metabolic stability, phase I; assay type: in vitro ADME, human; settings: HLM, phase I metabolism, 60 min
Summary of the method: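 Phase I stability in human liver microsomes (20 mg/ml stock), 100 mM potassium phosphate pH 7.4, 10 mM MgCl2, 2 mM NADPH. Mix pre-incubated 10 min at 37 °C. Output is percent parent remaining per time point. Elimination rate constant taken from first-order plot of ln area ratio versus time.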

HCT116 cells [2] = experiment: Transwell matrigel invasion assay; assay type: cell-based, human; settings: I-6; claudin-1 deficient HCT116
SW620^1C cells = experiment: Anoikis-induced apoptosis assay; assay type: cell-based, human; settings: claudin-1 knockdown SW620^1C
Summary of the method: (§1)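 Anoikis induced by plating cells on poly-HEMA-coated culture plates. Apoptosis quantified with a cell death detection ELISA. Parental lines were cultured in RPMI with 10% FBS. Claudin-1-overexpressing SW480 and claudin-1-knockdown SW620 derivatives were used.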

[3] = tested on: pSrc, pAkt, Bcl2, Bcl-xL, survivin, cleaved PARP in SW620 and SW480^cld1 cells; experiment: Immunoblotting of signaling and apoptosis markers; assay type: cell-based, human; settings: I-6, SW480^cld1 cells
Summary of the method: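 Treated cells (vehicle or 12.5 and 25 μM) lysed. 10–30 μg protein per lane resolved by SDS-PAGE and immunoblotted, with enhanced chemiluminescence detection on film. Antibodies included p-Src (Tyr416), pAkt and total Akt, with GAPDH or β-actin as loading reference.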

SW620 cells [4] = experiment: Anoikis-induced apoptosis assay; assay type: cell-based
[5] = tested on: SW480^cld1 xenograft tumor; experiment: Subcutaneous xenograft tumor study; assay type: in vivo, athymic nude mice
Summary of the method: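 Cells implanted subcutaneously in athymic nude mice, n = 5 per group, vehicle controls. For SW480cld1 with I-6, once-weekly dosing started 10 days after implantation, once tumors were palpable, for two weeks. Caliper volume over time, formula […]. Ki67 and cleaved PARP by IHC. Behavior and body weight monitored.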

SW620 cells [6] = experiment: Transwell matrigel invasion assay; assay type: cell-based, human; settings: I-6; claudin-1 overexpressed SW620
HCT116 cells [7] = experiment: Cell viability; assay type: cell-based, human; settings: 25 & 50μM
Summary of the method: (§2)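 Cells maintained in RPMI plus 10% FBS. Viability read with PrestoBlue reagent per kit protocol after 72 h exposure to test compound.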

SW480^cld1 cells [8] = experiment: Transwell matrigel invasion assay; assay type: cell-based, human; settings: I-6; claudin-1 overexpressed SW480^cld1
[9] = Tissue bio-distribution in mice; assay type: in vivo; settings: both, mouse, liver, po, 5 mg/kg
SW620 cells [10] = experiment: Cell viability; assay type: cell-based, human
Summary of the method: (§3)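 Claudin-1-overexpressing SW480cld1 and SW620 cells grown in RPMI with 10% FBS and exposed for 72 hours to a range of test compound concentrations. Viability measured by PrestoBlue reagent. EC50 calculated from the concentration–viability data.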

SW480 cells = experiment: Cell viability; assay type: cell-based, human; settings: even at 25μM
[11] = Plasma pharmacokinetics in mice; assay type: in vivo
Summary of the method: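 I-6 given as a single 1 mg/kg intravenous dose to C57BL6 mice (n=5), with serial blood sampling. PDS-0330 given at 5 mg/kg by oral gavage or IP, with ~100 μl blood drawn from the maxillary vein at 5, 15, 30 min and 1, 2, 4, 6, 8, 24 h. Plasma levels in ng/ml; non-compartmental parameters.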

[12] = target: T1, claudin-1/Src association (Homo sapiens, UniProt O95832); experiment: Proximity ligation assay; assay type: cell-based
T1 sequence (O95832 1-211): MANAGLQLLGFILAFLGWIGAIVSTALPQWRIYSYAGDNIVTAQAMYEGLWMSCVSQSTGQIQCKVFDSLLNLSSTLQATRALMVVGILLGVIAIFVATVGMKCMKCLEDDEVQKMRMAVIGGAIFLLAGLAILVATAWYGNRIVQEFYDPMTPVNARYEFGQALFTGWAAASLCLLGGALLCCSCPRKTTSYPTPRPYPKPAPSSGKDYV

HCT116 cells [13] = experiment: Anoikis-induced apoptosis assay; assay type: cell-based, human; settings: claudin-1 deficient HCT116
SW480^cld2 cells = experiment: Cell viability; assay type: cell-based, human; settings: 25 & 50μM
Summary of the method: as §2

SW480^cld1 cells [14] = experiment: Cell viability; assay type: cell-based, human
Summary of the method: as §3

[15] = tested on: colon tumoroids from APC^min/+ / claudin-1 mice; experiment: Tumoroid culture apoptosis; assay type: cell-based
Summary of the method: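 Colon tumors from APCmin/+/claudin-1 mice washed in ice-cold PBS and digested with collagenase-containing buffer. Single cells pelleted at 200 x g for 3 min, embedded in Matrigel and plated as tumoroids. Tumoroids exposed to test compound alone or with 5 μM 5-FU, then scored for apoptosis.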

SW480^cld1 cells [16] = experiment: Anoikis-induced apoptosis assay; assay type: cell-based
Summary of the method: as §1

[17] = I-6 1mg/kg intravenous, mice, plasma, 1 mg/kg
[18] = both, C57BL6, mouse, plasma, iv, 1 mg/kg

For `COc1cc2ccccc2cc1C(=O)NC(=S)Nc1ccc(-c2nc3ccccc3[nH]2)cc1` [I-6, N-((4-(1H-benzo[d]imidazol-2-yl)phenyl)carbamothioyl)-3-methoxy-2-naphthamide], the “drug remaining after 60 min” value [1] was 49%, the invasion (HCT116 cells [2]) was “no effect” and the resistance to anoikis (SW620^1C cells) was “no effect”. For the same compound, the Src phosphorylation [3] was “significantly interferes”, the resistance to anoikis (SW620 cells [4]; claudin-1 overexpressed SW620) was “inhibition of resistance to anoikis” and the “effect with 5-FU on anoikis resistance” value (SW620 cells [4]; co-treatment with 5-FU) was “synergistic effect”. The “Ki67 expression in tumors (IHC)” value ([5]; I-6 10 mg/kg) was “significantly inhibited”, the “cleaved PARP in tumors (IHC)” value ([5]; I-6 10 mg/kg) was “significantly increased” and the “tumor volume and weight at necropsy” value ([5]; I-6 10 mg/kg once/week, vs vehicle) was “significantly reduced”. For the same compound, the “effect with 5-FU on development of xenograft tumor” value ([5]; co-treatment with 5-FU, nude mice) was “synergistic effect”, the “mouse behavior or weight” value ([5]; during I-6 / 5-FU xenograft studies) was “no obvious changes” and the invasion (SW620 cells [6]) was “suppresses invasion”. For the same compound, the cell viability (HCT116 cells [7]) was “no significant impact”, the invasion (SW480^cld1 cells [8]) was “suppresses invasion” and the concentration at 24 h [9] was 65 ng/g. The cell viability (SW620 cells [10]; 25 & 50μM, P<0.001) was “significantly decreases cell viability”, the EC50 (SW620 cells [10]; Homo sapiens, SW-620, 72 h, read-out: EC50, cell viability) was 24.8 µM and the “impact on SW480 cells” value (SW480 cells) was “no significant impact”. For the same compound, the “time up to which detectable in plasma” value ([11]; I-6 1mg/kg intravenous, mice) was “up to 24 h”, the “AUC0- ∞” value [11, 17] was 1207.1 ± 35.6 ng·h/mL and the C0 [11, 17] was 798.3 ± 277.2 ng/mL. The “time of plasma peak concentration” value ([11]; I-6 oral 5mg/kg, mice) was 2 h, the AUC(0-t) [11, 18] was 1140 ± 59.6 ng·h/mL and the MRT [11, 18] was 5.6 ± 1.2 h. It also gave a half-life [11, 18] of 420 ± 96 min, an AUC(0-inf) ([11]; both, C57BL6, mouse, plasma, iv, 1 mg/kg, AUC0- ∞, I-6 1mg/kg intravenous, mice) of 1140 ng·h/mL and a C0 ([11]; both, C57BL6, mouse, plasma, iv, 1 mg/kg, C0, I-6 1mg/kg intravenous, mice) of 798 ng/mL. The Vd ([11]; both, C57BL6, mouse, plasma, iv, 1 mg/kg, Vd, I-6 1mg/kg intravenous, mice) was 8.4 ± 2.1 L/kg, the Vd ([11]; both, C57BL6, mouse, plasma, iv, 1 mg/kg, Vss, I-6 1mg/kg intravenous, mice) was 4.7 ± 1.1 L/kg and the Cmax ([11]; both, mouse, plasma, po, 5 mg/kg) was 2.8 ng/mL. For the same compound, the “association of claudin-1 with Src” value [12] was “significantly interferes”, the resistance to anoikis (HCT116 cells [13]) was “no effect” and the cell viability (SW480^cld2 cells) was “no significant impact”. For the same compound, the cell viability (SW480^cld1 cells [14]; 25 & 50μM, P<0.001) was “significantly decreases cell viability”, the EC50 (SW480^cld1 cells [14]; Homo sapiens, 72 h, read-out: EC50, cell viability) was 28.4 µM and the “effect with 5-FU on cell growth” value (SW480^cld1 cells [14]; I-6 0.625μM-20μM with 5-FU 5μM) was “synergistic effect”. The “effect with 5-FU on induction of apoptosis in tumoroids” value ([15]; I-6 25μM with 5-FU 5μM) was “synergistic effect”, the “rate of apoptosis in tumoroids” value ([15]; I-6 25μM, 48 hours) was “significantly increased” and the resistance to anoikis (SW480^cld1 cells [16]; claudin-1 overexpressed SW480^cld1) was “dramatically inhibits anoikis resistance; also recorded: inhibition of resistance to anoikis”. The “effect with 5-FU on anoikis resistance” value (SW480^cld1 cells [16]; co-treatment with 5-FU) was “synergistic effect”.
